Results published in ChEMBL document CHEMBL1154160, “Synthesis, antiviral activity, and stability of nucleoside analogs containing tricyclic bases” (Eur J Med Chem, 2009).

What was measured:
PBMC = experiment: (§1) Cytotoxicity against human PBMC cells; type: cell-based; details: pbmc
CCRF-CEM = experiment: (§2) Cytotoxicity against human CEM cells; type: cell-based; details: ccrf-cem
Vero = experiment: (§3) Cytotoxicity against african green monkey Vero cells; type: cell-based; details: chlorocebus sabaeus, vero
Hepatitis C virus = experiment: Antiviral activity against HCV in human Huh7 cells by RNA replicon assay; type: functional, organism-based, Hepacivirus hominis; details: Huh-7
[1] = system: Human immunodeficiency virus; experiment: Antiviral activity against HIV in human PBM cells; details: Human immunodeficiency virus 1, PBMC
Human alphaherpesvirus 1 = experiment: Antiviral activity against HSV1 F in african green monkey Vero cells by plaque reduction assay; type: functional, organism-based; details: Human alphaherpesvirus 1, strain F
[2] = as §1; type: cell-based; details: PBMC cells
[3] = as §2; type: cell-based, CCRF-CEM; details: CEM (CCRF-CEM) cells
[4] = as §3; type: cell-based; details: chlorocebus sabaeus, Vero cells
[5] = Stability in methanol assessed as 3'-azido-3'-deoxyguanosine levels after 72 hrs; type: physicochemical
Procedure, shortened: (§4)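 Analogs were diluted from a freshly made stock into water and into methanol, with one half held at room temperature and the other at 4°C. Samples were injected at intervals: every 15 min for 2 hr, then hourly, daily and weekly. LC-MS/MS used a C18 column at 30°C with a formate pH 3 (or water)/methanol gradient, ESI-positive SRM. Released guanine-analog was quantified against 10–1000 nM standard curves.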

[6] = Stability in water assessed as half life; type: physicochemical; details: buffer; procedure, shortened: as §4

Row | Structure (SMILES) | CC50 (PBMC) [µM] | CC50 (CCRF-CEM) [µM] | CC50 (Vero) [µM] | EC50 (Hepatitis C virus) [µM] | EC90 (Hepatitis C virus) [µM] | EC50 [1] [µM] | EC90 [1] [µM] | EC50 (Human alphaherpesvirus 1) [µM] | EC90 (Human alphaherpesvirus 1) [µM] | CC50 [2] [µM] | CC50 [3] [µM] | CC50 [4] [µM] | Activity [5] [%] | t1/2 [6] [min]
1 | C[C@@]1(O)[C@H](O)[C@@H](CO)O[C@H]1n1cnc2c(=O)n3cc(-c4ccsc4)[nH]c3nc21 | > 100 | > 100 | > 100 | ≥ 10 | > 10 | > 100 | > 100 | – | – | – | – | – | – | –
2 | [N-]=[N+]=N[C@H]1C[C@H](n2cnc3c(=O)n4cc(-c5ccccc5)[nH]c4nc32)O[C@@H]1CO | 69.6 | 21.8 | > 100 | > 10 | > 10 | 8.4 | 94.1 | – | – | – | – | – | – | –
3 | CCN(CC)c1ccc(-c2cn3c(=O)c4ncn([C@H]5C=C[C@@H](CO)C5)c4nc3[nH]2)cc1 | > 100 | > 100 | > 100 | > 10 | > 10 | 0.13 | 0.65 | – | – | – | – | – | – | –
4 | COc1ccc(-c2cn3c(O)c4ncn(COCCO)c4nc3n2)cc1 | – | – | – | – | – | – | – | 12.2 | 23.7 | – | – | – | – | –
5 | O=c1c2ncn([C@H]3CO[C@@H](CO)O3)c2nc2[nH]c(-c3cccs3)cn12 | > 100 | > 100 | > 100 | > 10 | > 10 | 3 | 16 | – | – | – | – | – | – | –
6 | O=c1c2ncn([C@H]3C=C[C@@H](CO)C3)c2nc2[nH]c(-c3ccsc3)cn12 | > 100 | > 100 | > 100 | > 10 | > 10 | 2.6 | 15.5 | – | – | – | – | – | – | –
7 | CCc1cn2c(=O)c3ncn([C@H]4CO[C@@H](CO)O4)c3nc2[nH]1 | > 100 | > 100 | > 100 | > 10 | > 10 | 31.5 | > 100 | – | – | – | – | – | – | –
8 | Cc1ccc(-c2cn3c(=O)c4ncn([C@H]5CO[C@@H](CO)O5)c4nc3[nH]2)cc1 | > 100 | > 100 | > 100 | > 10 | > 10 | 4.9 | 23.9 | – | – | – | – | – | – | –
9 | COc1ccc(-c2cn3c(=O)c4ncn([C@@H]5O[C@H](CO)[C@@H](O)[C@@]5(C)O)c4nc3[nH]2)cc1 | > 100 | > 100 | > 100 | ≥ 10 | > 10 | > 100 | > 100 | – | – | – | – | – | – | –
10 | O=c1c2ncn([C@H]3CO[C@@H](CO)O3)c2nc2[nH]c(-c3ccccc3)cn12 | > 100 | > 100 | > 100 | > 10 | > 10 | 7.1 | 43.5 | – | – | – | – | – | – | –
11 | CN(C)c1ccc(-c2cn3c(=O)c4ncn([C@H]5C[C@H](N=[N+]=[N-])[C@@H](CO)O5)c4nc3[nH]2)cc1 | > 100 | 74.6 | > 100 | > 10 | > 10 | 0.14 | 0.54 | – | – | – | – | – | – | –
12 | COc1ccccc1-c1cn2c(=O)c3ncn([C@H]4CO[C@@H](CO)O4)c3nc2[nH]1 | > 100 | > 100 | > 100 | > 10 | > 10 | 8.5 | 26.8 | – | – | – | – | – | – | –
13 | CN(C)c1ccc(-c2cn3c(=O)c4ncn([C@H]5CO[C@@H](CO)O5)c4nc3[nH]2)cc1 | > 100 | > 100 | > 100 | > 10 | > 10 | 0.61 | 1.5 | – | – | – | – | – | – | –
14 | O=c1c2ncn([C@H]3CO[C@@H](CO)O3)c2nc2[nH]c(-c3ccsc3)cn12 | > 100 | > 100 | > 100 | > 10 | > 10 | 0.91 | 6.6 | – | – | – | – | – | – | –
15 | CCN(CC)c1ccc(-c2cn3c(=O)c4ncn([C@H]5CO[C@@H](CO)O5)c4nc3[nH]2)cc1 | > 100 | 80.8 | 63 | > 10 | > 10 | 0.25 | 1.25 | – | – | – | – | – | – | –
16 | CN(C)c1ccc(-c2cn3c(=O)c4ncn([C@@H]5O[C@H](CO)[C@@H](O)[C@@]5(C)O)c4nc3[nH]2)cc1 | – | > 100 | > 100 | – | – | – | – | – | – | – | – | – | – | –
17 | Nc1nc2c(ncn2[C@H]2CO[C@@H](CO)O2)c(=O)[nH]1 | > 100 | > 100 | > 100 | > 10 | > 10 | 0.51 | 2.4 | – | – | – | – | – | – | –
18 | O=c1c2ncn([C@H]3C=C[C@@H](CO)C3)c2nc2[nH]c(-c3ccc(Br)cc3)cn12 | > 100 | > 100 | > 100 | > 10 | > 10 | 12.3 | 43.2 | – | – | – | – | – | – | –

Row | Structure (SMILES) | CC50 (PBMC) [µM] | CC50 (CCRF-CEM) [µM] | CC50 (Vero) [µM] | EC50 (Hepatitis C virus) [µM] | EC90 (Hepatitis C virus) [µM] | EC50 [1] [µM] | EC90 [1] [µM] | EC50 (Human alphaherpesvirus 1) [µM] | EC90 (Human alphaherpesvirus 1) [µM] | CC50 [2] [µM] | CC50 [3] [µM] | CC50 [4] [µM] | Activity [5] [%] | t1/2 [6] [min]
19 | CN(C)c1ccc(-c2cn3c(=O)c4ncn([C@H]5C=C[C@@H](CO)C5)c4nc3[nH]2)cc1 | 24 | > 100 | > 100 | > 10 | > 10 | 0.11 | 0.47 | – | – | – | – | – | – | –
20 | N#Cc1ccc(-c2cn3c(=O)c4ncn([C@H]5CO[C@@H](CO)O5)c4nc3[nH]2)cc1 | > 100 | > 100 | > 100 | > 10 | > 10 | 69.3 | > 100 | – | – | – | – | – | – | –
21 | O=c1c2ncn([C@H]3CO[C@@H](CO)O3)c2nc2[nH]c(-c3ccc(F)cc3F)cn12 | > 100 | > 100 | > 100 | > 10 | > 10 | 14.7 | 51.8 | – | – | – | – | – | – | –
22 | O=c1c2ncn([C@H]3CO[C@@H](CO)O3)c2nc2[nH]c(-c3ccc(F)cc3)cn12 | > 100 | > 100 | > 100 | > 10 | > 10 | 43.5 | > 100 | – | – | – | – | – | – | –
23 | COc1ccc(-c2cn3c(=O)c4ncn([C@H]5C[C@H](N=[N+]=[N-])[C@@H](CO)O5)c4nc3[nH]2)cc1 | 56.7 | 13.5 | > 100 | > 10 | > 10 | 1.3 | 7 | – | – | – | – | – | – | –
24 | COc1ccc(-c2cn3c(=O)c4ncn([C@H]5CO[C@@H](CO)O5)c4nc3[nH]2)cc1 | > 100 | > 100 | > 100 | > 10 | > 10 | 3.45 | 23.9 | – | – | – | – | – | – | –
25 | Nc1nc2c(ncn2[C@H]2C=C[C@@H](CO)C2)c(=O)[nH]1 [CARBOVIR] | 7 | > 100 | > 100 | > 10 | > 10 | 0.043 | 0.29 | – | – | – | – | – | – | –
26 | O=c1c2ncn([C@H]3C=C[C@@H](CO)C3)c2nc2[nH]c(-c3cccs3)cn12 | > 100 | > 100 | > 100 | > 10 | > 10 | 0.64 | 7.1 | – | – | – | – | – | – | –
27 | COc1cccc(-c2cn3c(=O)c4ncn([C@H]5CO[C@@H](CO)O5)c4nc3[nH]2)c1 | > 100 | > 100 | > 100 | > 10 | > 10 | 20.7 | 89.6 | – | – | – | – | – | – | –
28 | Cc1ccc(-c2cn3c(=O)c4ncn([C@H]5C=C[C@@H](CO)C5)c4nc3[nH]2)cc1 | > 100 | > 100 | > 100 | > 10 | > 10 | 5 | 30.1 | – | – | – | – | – | – | –
29 | [N-]=[N+]=Nc1ccc(-c2cn3c(=O)c4ncn([C@H]5CO[C@@H](CO)O5)c4nc3[nH]2)cc1 | > 100 | > 100 | > 100 | > 10 | > 10 | 2.6 | 11.4 | – | – | – | – | – | – | –
30 | COc1ccc(-c2cn3c(=O)c4ncn([C@H]5C=C[C@@H](CO)C5)c4nc3[nH]2)cc1 | > 100 | > 100 | > 100 | > 10 | > 10 | 0.62 | 4.9 | – | – | – | – | – | – | –
31 | O=c1c2ncn([C@H]3CO[C@@H](CO)O3)c2nc2[nH]c(-c3ccc(Cl)cc3)cn12 | > 100 | > 100 | > 100 | > 10 | > 10 | > 100 | > 100 | – | – | – | – | – | – | –
32 | C[C@@]1(O)[C@H](O)[C@@H](CO)O[C@H]1n1cnc2c(=O)n3cc(-c4cccs4)[nH]c3nc21 | > 100 | > 100 | 44.3 | 6.9 | 25.6 | > 100 | > 100 | – | – | – | – | – | – | –
33 | C[C@@]1(O)[C@H](O)[C@@H](CO)O[C@H]1n1cnc2c(=O)[nH]c(N)nc21 [2'-B-METHYL-GUANOSINE] | – | – | – | 2.3 | 7.8 | > 100 | > 100 | – | – | > 100 | > 100 | > 100 | – | –
34 | CCN(CC)c1ccc(-c2cn3c(=O)c4ncn([C@H]5C[C@H](N=[N+]=[N-])[C@@H](CO)O5)c4nc3[nH]2)cc1 | > 100 | 14.1 | 72.8 | > 10 | > 10 | 0.04 | 0.34 | – | – | – | – | – | 1 | 25
35 | CCc1cn2c(=O)c3ncn([C@@H]4O[C@H](CO)[C@@H](O)[C@@]4(C)O)c3nc2[nH]1 | – | – | – | > 10 | > 10 | > 100 | > 100 | – | – | > 100 | > 100 | > 100 | – | –
